According to ChEMBL document CHEMBL4376807, “Hydroxamic Acid Derivatives of β-Carboline/Hydroxycinnamic Acid Hybrids Inducing Apoptosis and Autophagy through the PI3K/Akt/mTOR Pathways” (J Nat Prod, 2019):
The source made the active and inactive calls. The calls are words filed in the database; no cut-off is given here.

What was measured:
[1] = test system: Bel-7402; assay: Induction of apoptosis in human Bel7402 cells assessed as annexin-V positive cells at 20 uM after 72 hrs by […] relative to control; format: functional
[2] = test system: Bel-7402; assay: Induction of autophagy in human Bel7402 cells assessed as accumulation of autophagic vacuoles at 20 uM after 24 hrs by acridine orange staining based fluorescence microscopic method; format: functional, cell-based
Procedure, shortened: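 Bel7402 cells (10 000) seeded overnight, then exposed alongside vehicle. Stained with acridine orange (1 mg/mL) for 15−20 min. Autophagic vacuoles scored by fluorescence microscopy as red versus green fluorescence at 400×. Representative images from three independent experiments.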

[3] = Inhibition of PI3K/AKT/mTOR signaling in human Bel7402 cells assessed as reduction in mTOR phosphorylation at 20 uM after 24 to 72 hrs by Western blot analysis; format: cell-based
Procedure, shortened: (§1)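 Bel7402 cells (1.5 × 10^5/mL) treated 24 or 72 h. Lysates (0.05 mg/lane) run on 12% SDS-PAGE, transferred to nitrocellulose, blocked with 5% nonfat milk. Probed for phospho-Akt (Ser473), total Akt, phospho-mTOR, total mTOR and β-actin; HRP secondary, chemiluminescent detection. Bands quantified against vehicle control; mean ± SD of three separate assays.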

[4] = target: Histone deacetylase 1 (Homo sapiens, UniProt Q13547); assay: Inhibition of HDAC1 (unknown origin) using Boc-Lys (Ac)-AMC as substrate incubated for 60 mins by fluorimetric assay
Sequence of Histone deacetylase 1 (Q13547 whole entry): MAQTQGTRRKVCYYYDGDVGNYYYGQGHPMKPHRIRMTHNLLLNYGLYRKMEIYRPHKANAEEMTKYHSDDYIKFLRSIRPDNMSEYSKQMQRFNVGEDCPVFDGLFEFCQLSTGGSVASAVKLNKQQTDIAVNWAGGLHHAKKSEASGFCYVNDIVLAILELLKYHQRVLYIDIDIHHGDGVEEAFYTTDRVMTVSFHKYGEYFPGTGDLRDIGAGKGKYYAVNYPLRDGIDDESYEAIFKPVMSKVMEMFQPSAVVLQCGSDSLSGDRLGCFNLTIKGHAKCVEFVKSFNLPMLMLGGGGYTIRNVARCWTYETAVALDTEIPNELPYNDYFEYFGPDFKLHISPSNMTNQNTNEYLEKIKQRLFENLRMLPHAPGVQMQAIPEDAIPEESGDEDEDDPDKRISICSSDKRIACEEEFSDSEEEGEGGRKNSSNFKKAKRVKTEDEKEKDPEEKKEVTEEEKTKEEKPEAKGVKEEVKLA

[5] = Inhibition of PI3K/AKT/mTOR signaling in human Bel7402 cells assessed as reduction in AKT phosphorylation at 20 uM after 24 to 72 hrs by Western blot analysis; format: cell-based; procedure, shortened: as §1
[6] = target: T1, Protein deacetylase HDAC6 (Homo sapiens, UniProt Q9UBN7); assay: Inhibition of human HDAC6 using Boc-Lys (Ac)-AMC as substrate incubated for 60 mins by fluorimetric assay
T1 sequence (Q9UBN7 whole entry): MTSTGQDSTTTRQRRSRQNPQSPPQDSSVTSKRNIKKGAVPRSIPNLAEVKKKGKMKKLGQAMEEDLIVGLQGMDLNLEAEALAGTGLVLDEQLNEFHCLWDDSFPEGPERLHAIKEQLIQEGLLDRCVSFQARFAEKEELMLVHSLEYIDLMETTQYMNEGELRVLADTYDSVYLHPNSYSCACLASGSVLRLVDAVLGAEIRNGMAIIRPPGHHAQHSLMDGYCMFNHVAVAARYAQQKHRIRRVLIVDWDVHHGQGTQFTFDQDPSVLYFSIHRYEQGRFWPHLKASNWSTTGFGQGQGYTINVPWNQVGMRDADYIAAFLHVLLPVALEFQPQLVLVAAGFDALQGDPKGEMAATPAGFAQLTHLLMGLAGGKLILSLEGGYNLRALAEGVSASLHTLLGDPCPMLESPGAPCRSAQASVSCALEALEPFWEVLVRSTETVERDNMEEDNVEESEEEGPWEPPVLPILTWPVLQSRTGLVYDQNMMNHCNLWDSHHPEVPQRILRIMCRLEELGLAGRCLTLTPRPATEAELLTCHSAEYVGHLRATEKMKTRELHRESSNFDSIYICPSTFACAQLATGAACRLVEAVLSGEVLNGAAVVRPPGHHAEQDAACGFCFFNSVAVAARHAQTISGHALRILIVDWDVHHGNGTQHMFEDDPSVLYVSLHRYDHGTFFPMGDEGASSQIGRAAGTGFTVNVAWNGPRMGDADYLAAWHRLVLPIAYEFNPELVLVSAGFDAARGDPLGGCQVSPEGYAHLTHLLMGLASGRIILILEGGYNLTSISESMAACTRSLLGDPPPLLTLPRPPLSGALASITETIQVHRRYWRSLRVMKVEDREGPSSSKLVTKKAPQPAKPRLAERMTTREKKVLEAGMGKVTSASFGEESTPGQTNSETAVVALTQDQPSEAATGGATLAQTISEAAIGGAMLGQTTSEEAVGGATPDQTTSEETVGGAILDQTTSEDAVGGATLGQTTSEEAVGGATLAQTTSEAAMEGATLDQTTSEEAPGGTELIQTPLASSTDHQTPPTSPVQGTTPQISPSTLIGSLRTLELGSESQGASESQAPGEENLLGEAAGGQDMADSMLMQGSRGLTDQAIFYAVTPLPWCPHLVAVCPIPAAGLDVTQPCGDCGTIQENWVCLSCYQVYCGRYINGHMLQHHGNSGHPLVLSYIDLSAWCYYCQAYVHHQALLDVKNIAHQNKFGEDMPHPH

[7] = test system: SMMC-7721; assay: Antiproliferative activity against human SMMC7721 cells after 72 hrs by MTT assay; format: functional, cell-based; conditions: SMMC-7721, 72 h
[8] = target: T2, Histone deacetylase 8 (Homo sapiens, UniProt Q9BY41); assay: Inhibition of human HDAC8 using Boc-Lys (Ac)-AMC as substrate incubated for 60 mins by fluorimetric assay
T2 sequence (Q9BY41 whole entry): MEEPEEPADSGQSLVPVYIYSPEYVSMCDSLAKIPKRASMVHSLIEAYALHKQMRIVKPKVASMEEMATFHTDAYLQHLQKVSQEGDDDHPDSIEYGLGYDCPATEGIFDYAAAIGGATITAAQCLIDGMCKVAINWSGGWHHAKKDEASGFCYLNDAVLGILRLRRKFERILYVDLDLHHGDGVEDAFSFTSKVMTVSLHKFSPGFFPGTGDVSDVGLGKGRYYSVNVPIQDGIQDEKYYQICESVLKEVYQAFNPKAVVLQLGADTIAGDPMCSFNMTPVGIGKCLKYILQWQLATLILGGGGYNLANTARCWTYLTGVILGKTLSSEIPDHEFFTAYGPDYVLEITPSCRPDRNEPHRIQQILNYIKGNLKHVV

[9] = test system: HepG2; assay: Antiproliferative activity against human HepG2 cells after 72 hrs by MTT assay; format: functional, cell-based; conditions: HepG2, 72 h
[10] = test system: Huh-7; assay: Antiproliferative activity against human HuH7 cells after 72 hrs by MTT assay; format: functional, cell-based; conditions: Huh-7, 72 h
[11] = organism: Homo sapiens; assay: Selectivity ratio of IC50 for HDAC1 (unknown origin) to IC50 for human HDAC6
Procedure, shortened: (§2)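 Recombinant human HDAC1, 3, 6 and 8 (fluorimetric kit) incubated with compound over a range of concentrations and Boc-Lys(Ac)-AMC substrate at 37 °C for 60 min. Reaction quenched with lysine developer; after 30 min, fluorescence read at ex 355/em 460 nm. Inhibition taken relative to control and IC50 fitted; ratios built from these IC50s.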

[12] = target: Histone deacetylase 3 (Homo sapiens, UniProt O15379); assay: Inhibition of human HDAC3 using Boc-Lys (Ac)-AMC as substrate incubated for 60 mins by fluorimetric assay
Sequence of Histone deacetylase 3 (O15379 whole entry): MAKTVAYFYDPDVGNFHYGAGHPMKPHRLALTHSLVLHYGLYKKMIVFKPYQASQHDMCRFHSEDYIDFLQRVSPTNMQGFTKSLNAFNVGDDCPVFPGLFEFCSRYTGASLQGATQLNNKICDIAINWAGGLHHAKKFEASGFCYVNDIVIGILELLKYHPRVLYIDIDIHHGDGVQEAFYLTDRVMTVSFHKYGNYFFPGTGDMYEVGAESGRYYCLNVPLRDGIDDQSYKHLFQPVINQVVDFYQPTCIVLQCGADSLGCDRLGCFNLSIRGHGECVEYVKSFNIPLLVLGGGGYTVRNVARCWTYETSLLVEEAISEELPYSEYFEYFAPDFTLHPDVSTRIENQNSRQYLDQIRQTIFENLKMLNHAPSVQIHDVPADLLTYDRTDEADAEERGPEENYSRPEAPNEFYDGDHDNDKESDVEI

[13] = test system: Bel-7402; assay: Antiproliferative activity against human Bel7402 cells after 72 hrs by MTT assay; format: functional, cell-based; conditions: Bel-7402, 72 h
[14] = organism: Homo sapiens; assay: Selectivity ratio of IC50 for human HDAC3 to IC50 for human HDAC6; procedure, shortened: as §2
[15] = test system: Bel-7402; assay: Induction of apoptosis in human Bel7402 cells assessed as annexin-V positive cells at 5 uM after 72 hrs by Annexin-V/PI staining based flow cytometry relative to control; format: functional
Procedure, shortened: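 Bel7402 cells (10 000) cultured overnight, then exposed to compound at 1.0 or 5.0 μM, or vehicle, for 72 h. Harvested, stained with annexin-V APC and 7-AAD for 15 min. Apoptotic percentage measured by flow cytometry (APC ex 633/em 660 nm; 7-AAD ex 488/em 647 nm). Three separate assays, mean ± SD.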

[16] = test system: Bel-7402; assay: Induction of apoptosis in human Bel7402 cells assessed as increase in cleaved PARP level at 5 uM after 72 hrs by Western blot analysis; format: functional, cell-based
Procedure, shortened: (§3)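 Subconfluent Bel7402 cells (1.5 × 10^5/mL) exposed to vehicle or compound for 72 h, then lysed. Lysates (0.05 mg/lane) run on 12% SDS-PAGE, transferred to nitrocellulose, blocked in 5% nonfat milk. Probed for Bax, Bcl-2, cleaved caspase-3 and cleaved PARP, with HRP secondary and chemiluminescence. Levels normalized to β-actin; three separate assays, mean ± SD.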

[17] = test system: Bel-7402; assay: Induction of apoptosis in human Bel7402 cells assessed as increase in cleaved caspase-3 level at 5 uM after 72 hrs by Western blot analysis; format: functional, cell-based; procedure, shortened: as §3
[18] = test system: Bel-7402; assay: Induction of autophagy in human Bel7402 cells assessed as upregulation of LC3-2 level at 5 uM after 24 to 72 hrs by Western blot analysis; format: functional, cell-based
Procedure, shortened: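 Bel7402 cells (1.5 × 10^5/mL) exposed to compound at indicated doses, or vehicle, for 24 or 72 h. Lysates (0.05 mg/lane) separated on 12% SDS-PAGE, blotted to nitrocellulose, blocked in 5% milk. Probed with anti-LC3, anti-p62 and anti-beclin-1, HRP secondary, chemiluminescent detection. Levels quantified relative to β-actin; three separate assays, mean ± SD.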

[19] = test system: Bel-7402; assay: Induction of autophagy in human Bel7402 cells assessed as accumulation of autophagic vacuoles at 5 uM after 24 hrs by acridine orange staining based fluorescence microscopic method; format: functional, cell-based
Procedure, shortened: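 Bel7402 cells (10 000) cultured overnight, then exposed to compound at 1.0 or 5.0 μM, or vehicle. Stained with 1 mg/mL acridine orange for 15−20 min, then dye removed. Red versus green fluorescence viewed by fluorescence microscopy at 400×. Representative images from three independent experiments.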

Row | SMILES | IC50 [4] [µM] | IC50 [7] [µM] | IC50 [9] [µM] | IC50 [13] [µM] | further results
1 | COc1ccc2c(c1)[nH]c1c(C)nccc12 [HARMINE] | > 1 | – | – | – | Activity [1]: 36.1%; Activity [2]: Active; inhibition [3]: Active; inhibition [5]: Active
2 | COc1ccc(-c2nc(NCCOc3ccc(/C=C/C(=O)NO)cc3OC)cc3c2[nH]c2ccccc23)cc1 | 0.032 | 4 | 4.8 | 1.8 | IC50 [6]: 0.017 µM; IC50 [8]: > 1 µM; IC50 [10]: 2.8 µM; Ratio IC50 [11]: 2; IC50 [12]: 0.125 µM; Ratio IC50 [14]: 7 to 11
3 | COc1ccc(-c2nc(NCCCCOc3ccc(/C=C/C(=O)NO)cc3)cc3c2[nH]c2ccccc23)cc1 | 0.125 | > 12.5 | 9.5 | 8.9 | –
4 | COc1ccc(-c2nc(NCCCOc3ccc(/C=C/C(=O)NO)cc3)cc3c2[nH]c2ccccc23)cc1 | 0.057 | 4.1 | 3.4 | 4 | –
5 | COc1ccc(-c2nc(NCCCCOc3ccc(/C=C/C(=O)NO)cc3OC)cc3c2[nH]c2ccccc23)cc1 | 0.061 | 7.1 | 5.3 | 4.6 | IC50 [10]: 6.2 µM
6 | O=C(CCCCCCC(=O)Nc1ccccc1)NO [VORINOSTAT] | – | – | – | – | Activity [15]: 45.4%; Activity [16]: Active; Activity [17]: Active; Activity [18]: Active; Activity [19]: Active
7 | COc1ccc(-c2nc(NCCOc3ccc(/C=C/C(=O)NO)cc3)cc3c2[nH]c2ccccc23)cc1 | 0.075 | 6.3 | 5.8 | 5.2 | –
